# Screening results deposited in PubChem BioAssay by several laboratories.
# Lmaj promast – Leishmania major promastigote growth inhibition. Leishmania major promastigotes, resazurin fluorescence viability. inhibition, % at 10 µM. hit rate 9% among 200,000. AID 1063;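 also: promastigotes grown with compound for 44 hours at 28 °C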
# Redox H2O2 prof – compounds producing H2O2 with reducing agent – biochemical, NIH compound library profiling, artefact control for MLSCN library redox annotation, primary screen | DTT-dependent redox cycling H2O2, phenol red/HRP absorbance; 100% = 100 µM peroxide control, 0% = buffer | activation, % at 10 µM | hit rate 0.03% among 200,000 | AID 878;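 active = activation of at least 50% relative to the plate's high and low controls in the primary single-dose screen; inactive = activation below 50%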;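 also: compound incubated with DTT at 0.8 mM final as the reducing agent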
# G6PDH CS – counter-screen for G6PDH assay hits: L. mesenteroides G6PDH inhibition | AID 1020 | hit rate 0.12% among 200,000 | inhibition, % at 5 µM | Purified L. mesenteroides G6PDH, diaphorase/resazurin coupled fluorescence, 45 min
# PfGluPho inh – PfG6PD (Plasmodium falciparum) enzyme inhibition; PfGluPho enzyme, NADPH resazurin-diaphorase fluorescence; inhibition, % at 20 µM; hit rate 0.78% among 350,000;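 active = inhibition reaching at least a set limit at 20 µM in the primary screen, cut at about 59% in these data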;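 also: 0% = DMSO wells with substrate and 100% = DMSO wells lacking glucose-6-phosphate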
# Diaphorase inh – diaphorase inhibition or chemical oxidation counter-screen; diaphorase resazurin-to-resorufin fluorescence, NADH, 16 min; bacterial (C. kluyveri) enzyme, not human; inhibition, % at 20 µM; hit rate 0.69% among 190,000; AID 1217;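 active = primary screen inhibition at 20 µM above a set limit, cut at about 50% in these data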;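 also: plate controls were DMSO with full reaction for no effect and wells lacking NADH for full effect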
#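 Detection: fluorescence of resorufin formed from resazurin, Ex 544/Em 590 nm; test system: Clostridium kluyveri diaphorase enzyme; amount: 0.14 U/mL diaphorase, enzyme working solution; times: 16-min room-temperature incubation before reading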
# Diaphorase act – diaphorase activation or chemical reduction counter-screen | Diaphorase/resazurin coupled assay, resorufin fluorescence, 16 min; active compounds read high; 1 = vehicle wells, 0 = NADH-free wells | activation factor at 20 µM | hit rate 0.005% among 190,000;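 active = diaphorase activity raised at least twofold by the compound at 20 µM; inactive = activation factor below 2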
#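 System – purified diaphorase enzyme from Clostridium kluyveri · Input – enzyme 0.07 U/mL final · Also added – final NADH 0.114 mM, resazurin 0.1 mM · Measured by – fluorescence of resorufin, 544 nm excitation, 590 nm emission · Timing – 16 min enzyme reaction, ambient temperature · Measure – resorufin increase flagging diaphorase activators or reducers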
# Numbers without * were called inactive; . = not tested or not shown. The entries come from a sample that favours hits as a whole. Rule as the data show it, unless noted: active = inhibition above about 50%; inactive = the rest.
SMILES,Lmaj promast,Redox H2O2 prof,G6PDH CS,PfGluPho inh,Diaphorase inh,Diaphorase act
Nn1c(SCC(=O)NCC2CCCO2)nnc1-c1ccco1 (centres undefined),.,.,.,7.6,.,.
O=C(OCC(=O)N1CCOCC1)c1ccccc1OCc1ccccc1,.,.,.,-0.1,.,.
CC(=O)NC(c1cccc([N+](=O)[O-])c1)c1ccc2cccnc2c1O (centres undefined),.,.,.,-6.0,.,.
CN(C(=O)c1ccc(S(=O)(=O)c2cccc(Cl)c2)c([N+](=O)[O-])c1)C1CCCCC1,99.6*,0.6,-11.6,7.5,23.1,0.8
Cc1ccc(OCCC(=O)Nc2ccc(F)c(F)c2)cc1,-5.1,-0.1,2.9,0.4,18.3,0.8
O=[N+]([O-])c1ccc2nc(-c3ccncc3)[nH]c2c1,.,.,.,35.4,.,.
O=C(Nc1ccc(CN2CCOCC2)cc1)c1ccc(-c2ccc(Br)cc2)o1,83.1*,-0.7,-0.3,3.9,6.2,0.9
COc1ccc2nc(NC(=O)c3cc(S(=O)(=O)N4CCOCC4)ccc3C)sc2c1,55.6*,0.1,3.5,-9.6,16.0,0.8
COc1cccc(/C=C/C(=O)c2ccc(NC3=NCCCS3)cc2)c1,99.0*,-0.1,1.0,-2.3,18.0,0.8
CCOC(=O)CC(N)c1cccc([N+](=O)[O-])c1 (centres undefined),-2.2,0.6,-4.0,1.3,6.6,0.9
Cc1cccc(C(C)C)c1NC(=O)CN(C)Cc1cccc(F)c1,71.9*,-0.2,6.3,-10.1,9.8,0.9
COc1ccccc1C(CNC(=O)C(CCSC)NC(=O)c1ccccc1Cl)N1CCCC1 (centres undefined),.,.,.,-1.9,.,.
COc1ccc(N2CCN(C(CNC(=O)C(=O)NCc3cccs3)c3ccco3)CC2)cc1 (centres undefined),6.4,-1.4,-1.8,11.9,10.3,0.9
O=C(COC(=O)c1cc[n+]([O-])cc1)Nc1ccc(F)c([N+](=O)[O-])c1,-1.9,-0.4,0.1,0.3,9.1,0.9
CCN1CCN(c2cc(C)c3cc(NC(=S)N4CC(C)CC(C)C4)ccc3n2)CC1 (centres undefined),99.9*,-2.2,-6.3,6.4,1.5,1
COC(C[C@@H]1O[C@@H]1[C@@H](O)COCc1ccccc1)OC,.,.,.,-12.5,.,.
O=C(c1ccccc1)C1Oc2ccccc2C2CC(c3cccs3)=NN12 (centres undefined),64.7*,-0.2,9.9,3.3,30.8,0.7
O=C1c2cccc3c(N4CCCCC4)ccc(c23)C(=O)N1c1ccccn1,30.8,1.9,3.9,-5.3,52.1*,0.5
COc1ccc(Br)cc1CNC(=O)Nc1cccs1,53.6*,0.2,0.6,12.6,16.6,0.8
Cc1ccc(Nc2ccc3nonc3c2[N+](=O)[O-])cc1,-5.9,-0.1,2.8,-10.4,11.3,0.9
Cc1ncc(CO)c(/C=N/NC(=O)c2cc(O)c(O)c(O)c2)c1O,10.1,-2.0,2.1,.,59.7*,0.4
COc1ccc(-n2cc(CNCCCn3ccnc3)c(-c3cccc(F)c3)n2)cc1,100.3*,-0.4,5.6,12.3,-63.4,1.6
CCN(Cc1ccccc1)C(=O)c1nn(-c2ccc(OC)cc2)c(=O)c2c1c1ccccc1n2C,50.5*,-0.1,-3.0,20.3,14.0,0.9
COc1cc(C(=O)NCC(c2cccs2)N2CCOCC2)ccc1OCc1ccccc1 (centres undefined),.,.,.,0.1,.,.
CC(C)COc1cccc(C(=O)NC(=S)NCc2cccnc2)c1,4.7,0.0,-11.3,3.9,50.8*,0.5
O=S(=O)(c1ccc(Cl)cc1)N1CCC(N2CCOCC2)CC1,91.0*,1.2,-5.1,-16.0,7.8,0.9
Cc1cccc(Nc2nnc(SCC(=O)c3ccc(O)cc3O)s2)c1,.,.,.,7.2,.,.
CCCN1CCN(S(=O)(=O)c2ccc(OC)c(Br)c2)CC1,96.0*,1.1,7.8,1.5,0.7,1
O=C(NCC(c1ccco1)N1CCN(c2ccccc2)CC1)c1ccc2c(c1)OCO2 (centres undefined),23.4,-1.7,-2.4,-9.1,6.5,0.9
